Measurements reported in ChEMBL document CHEMBL2380243, “Design and synthesis of 2-N-substituted indazolone derivatives as non-carboxylic acid glycogen synthase activators” (Bioorg Med Chem Lett, 2013).

molecular target: T1, Glycogen [starch] synthase, muscle (Homo sapiens) (UniProt P13807); assay: Activation of human recombinant muscle GYS1 expressed in insect sf9 cells using glycogen and UDP-glucose as substrates assessed as concentration required to 200% activation by spectrophotometry
T1 sequence (whole entry): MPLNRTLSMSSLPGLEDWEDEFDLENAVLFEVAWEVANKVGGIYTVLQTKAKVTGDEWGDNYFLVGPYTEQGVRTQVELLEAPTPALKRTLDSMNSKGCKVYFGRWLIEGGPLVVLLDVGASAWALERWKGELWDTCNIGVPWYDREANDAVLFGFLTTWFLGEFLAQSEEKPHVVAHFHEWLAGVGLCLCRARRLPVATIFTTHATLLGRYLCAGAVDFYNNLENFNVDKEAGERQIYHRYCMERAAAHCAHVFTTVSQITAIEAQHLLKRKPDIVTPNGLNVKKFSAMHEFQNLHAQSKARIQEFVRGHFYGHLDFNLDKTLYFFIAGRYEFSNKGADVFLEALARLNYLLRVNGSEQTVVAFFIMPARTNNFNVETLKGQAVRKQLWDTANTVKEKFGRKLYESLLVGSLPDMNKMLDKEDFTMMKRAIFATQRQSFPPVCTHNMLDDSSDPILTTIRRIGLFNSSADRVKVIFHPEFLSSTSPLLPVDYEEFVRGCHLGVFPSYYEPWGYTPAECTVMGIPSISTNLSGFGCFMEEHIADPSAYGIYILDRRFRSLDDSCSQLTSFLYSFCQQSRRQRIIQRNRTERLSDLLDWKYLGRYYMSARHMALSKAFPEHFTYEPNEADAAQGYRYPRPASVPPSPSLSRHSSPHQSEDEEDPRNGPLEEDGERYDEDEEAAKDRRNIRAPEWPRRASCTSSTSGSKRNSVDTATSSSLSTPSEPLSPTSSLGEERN
In short: (§1)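 Recombinant human muscle GYS1 (partially purified from sf9 cells) is read in a pyruvate kinase/lactate dehydrogenase-coupled assay at room temperature. Compounds are diluted in 30 mM glycylglycine pH 7.3, 40 mM KCl, 20 mM MgCl2, 9.2% DMSO, ±20 mM glucose-6-phosphate. The substrate mix holds glycogen, UDP-glucose, PEP and NADH, all as solution concentrations. NADH loss is read at 340 nm every 3 min for 15 min. EC50 is half-maximal activation, SC200 is the concentration doubling activity, and dose-response runs are in triplicate.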

Activity [µM] | Compound
0.06 | COc1cc(F)c(F)cc1-c1ccc(OCc2cccc3c(=O)n(CC(=O)O)[nH]c23)cc1
0.11 | Cc1cc(F)c(F)cc1-c1ccc(OCc2cccc3c(=O)n(C[C@H](O)CO)[nH]c23)cc1
0.52 | COCCn1[nH]c2c(COc3ccc(-c4cc(F)c(F)cc4F)cc3)cccc2c1=O
0.07 | COc1cc(F)c(F)cc1-c1ccc(OCc2cccc3c(=O)n(C[C@H](O)CO)[nH]c23)cc1
0.32 | O=c1c2cccc(COc3ccc(-c4cc(F)c(F)cc4F)cc3)c2[nH]n1C[C@@H](O)CO
0.06 | COc1cc(F)c(F)cc1-c1ccc(OCc2cccc3c(=O)n(C[C@@H](O)CO)[nH]c23)cc1

The next lines start with the molecule.

Compound | Activity [µM]
O=c1c2cccc(COc3ccc(-c4cc(F)c(F)cc4Cl)cc3)c2[nH]n1-c1cccnc1 | 1.14
COc1cc(F)c(F)cc1-c1ccc(OCc2cccc3c(=O)n(-c4ccc(F)cc4)[nH]c23)cc1 | 2.01
COCCn1[nH]c2c(COc3ccc(-c4cc(F)c(F)cc4OC)cc3)cccc2c1=O | 0.11

molecular target: T1, Glycogen [starch] synthase, muscle (Homo sapiens); assay: Activation of human recombinant muscle GYS1 expressed in insect sf9 cells using glycogen and UDP-glucose as substrates at 75 uM by spectrophotometry relative to control
In short: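 Same coupled GYS1 assay (sf9-derived human muscle enzyme, PK/LDH coupling, NADH absorbance at 340 nm read every 3 min over 15 min, room temperature). Activation is expressed as fold increase over control at the highest concentration tested.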

fold change (FC) | Compound
3.2 | COc1cc(F)c(F)cc1-c1ccc(OCc2cccc3c(=O)n(CC(=O)O)[nH]c23)cc1
3.3 | Cc1cc(F)c(F)cc1-c1ccc(OCc2cccc3c(=O)n(C[C@H](O)CO)[nH]c23)cc1
3 | COCCn1[nH]c2c(COc3ccc(-c4cc(F)c(F)cc4F)cc3)cccc2c1=O
3.3 | COc1cc(F)c(F)cc1-c1ccc(OCc2cccc3c(=O)n(C[C@H](O)CO)[nH]c23)cc1
3.3 | O=c1c2cccc(COc3ccc(-c4cc(F)c(F)cc4F)cc3)c2[nH]n1C[C@@H](O)CO
3.1 | COc1cc(F)c(F)cc1-c1ccc(OCc2cccc3c(=O)n(C[C@@H](O)CO)[nH]c23)cc1

The remaining lines, values behind:

Compound | fold change (FC)
COc1cc(F)c(F)cc1-c1ccc(OCc2cccc(C(=O)N(C)CC(=O)O)c2)cc1 | 6.8
COc1cc(F)c(F)cc1-c1ccc(OCc2cccc(C(=O)N(C)CC(O)CO)c2)cc1 (configuration not stated) | 6.6
COc1cc(F)c(F)cc1-c1ccc(OCc2cccc(C(=O)N(C)CCO)c2)cc1 | 7.3
COc1cc(F)c(F)cc1-c1ccc(OCc2cccc(C(=O)N3CCC[C@H]3C(=O)O)c2)cc1 | 5.4
O=c1c2cccc(COc3ccc(-c4cc(F)c(F)cc4Cl)cc3)c2[nH]n1-c1cccnc1 | 6.1
COc1cc(F)c(F)cc1-c1ccc(OCc2cccc3c(=O)n(-c4ccc(F)cc4)[nH]c23)cc1 | 2.8
COCCn1[nH]c2c(COc3ccc(-c4cc(F)c(F)cc4OC)cc3)cccc2c1=O | 4.4
O=C(O)[C@@H]1CCCN1C(=O)c1ccc(COc2ccc(-c3ccccc3)cc2)o1 | 5.8

molecular target: T2, Glycogen [starch] synthase, muscle (Homo sapiens, UniProt P13807); assay: Activation of human recombinant muscle GYS1 expressed in insect sf9 cells using glycogen and UDP-glucose as substrates by spectrophotometry; in short: as §1
T2 sequence (P13807 whole entry): T1 sequence (whole entry)

EC50 [nM] | Compound
200 | COc1cc(F)c(F)cc1-c1ccc(OCc2cccc3c(=O)n(CC(=O)O)[nH]c23)cc1
340 | Cc1cc(F)c(F)cc1-c1ccc(OCc2cccc3c(=O)n(C[C@H](O)CO)[nH]c23)cc1
790 | COCCn1[nH]c2c(COc3ccc(-c4cc(F)c(F)cc4F)cc3)cccc2c1=O
250 | COc1cc(F)c(F)cc1-c1ccc(OCc2cccc3c(=O)n(C[C@H](O)CO)[nH]c23)cc1
680 | O=c1c2cccc(COc3ccc(-c4cc(F)c(F)cc4F)cc3)c2[nH]n1C[C@@H](O)CO
270 | COc1cc(F)c(F)cc1-c1ccc(OCc2cccc3c(=O)n(C[C@@H](O)CO)[nH]c23)cc1

Further lines, the molecule ahead of its results:

Compound | EC50 [nM]
COc1cc(F)c(F)cc1-c1ccc(OCc2cccc(C(=O)N(C)CC(=O)O)c2)cc1 | 100
COc1cc(F)c(F)cc1-c1ccc(OCc2cccc(C(=O)N(C)CC(O)CO)c2)cc1 (configuration not stated) | 10300
COc1cc(F)c(F)cc1-c1ccc(OCc2cccc(C(=O)N(C)CCO)c2)cc1 | 4100
COc1cc(F)c(F)cc1-c1ccc(OCc2cccc(C(=O)N3CCC[C@H]3C(=O)O)c2)cc1 | 140
O=c1c2cccc(COc3ccc(-c4cc(F)c(F)cc4Cl)cc3)c2[nH]n1-c1cccnc1 | 1860
COc1cc(F)c(F)cc1-c1ccc(OCc2cccc3c(=O)n(-c4ccc(F)cc4)[nH]c23)cc1 | 1370
COCCn1[nH]c2c(COc3ccc(-c4cc(F)c(F)cc4OC)cc3)cccc2c1=O | 370
O=C(O)[C@@H]1CCCN1C(=O)c1ccc(COc2ccc(-c3ccccc3)cc2)o1 | 15100
